# Bioassay records: PubChem BioAssay, several laboratories
# Only some compounds are listed: those with a hit (about 2.1% of all), similar ones and a draw of the others.
# MEKK2 WT-MEK5: raises or lowers MEK5 binding to wildtype human MEKK2 PB1 domain; 290,000 tested, 1.1% active; bead flow cytometry, Alexa488-MEK5 binding to MEKK2 WT; actives lie on both sides; AID 1531; binding response (% of control), % at 10 µM; in the data active = binding response below about 67% or above about 130%
# GSK3 alpha inh: blocks human GSK-3 alpha kinase | ADP-Glo luminescence, 60 min | inhibition, % at 10 µM | 320,000 tested, 0.1% active | AID 2650;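 active = more than half of replicates show inhibition above 20%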;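 note: GST-tagged GSK-3 alpha with peptide substrate and 25 µM ATP; 0% = DMSO neutral wells and 100% = GW8510 positive control wells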
# STK33 kinase inh: blocks human STK33 kinase activity; Q9BYT3; purified STK33, MBP phosphorylation, ADP-Glo luminescence; inhibition, % at 10 µM; 320,000 tested, 0.073% active; AID 2661;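 active = inhibition at or above 25%, using the most active replicate where run in duplicate; inactive = inhibition below 25%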
# MEKK3 PB1 HTS: MEKK3-MEK5 PB1 interaction, increase or decrease; 290,000 tested, 1.4% active; AID 1529; bead-based flow cytometry, Alexa488-MEK5 binding to MEKK3; actives lie on both sides; 0 = blocked by unlabeled MEK5, 100 = vehicle; binding response (% of control), % at 10 µM;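 active = binding response more than 3 SD above or below the average of its plate-row segment, actives on both sides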;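 note: Alexa488 bead fluorescence after subtracting the streptavidin-only scavenger bead signal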
# MEKK2 mut-MEK5: signal of MEK5 binding to mutant human MEKK2 PB1 domain; percent response, % at 10 µM; 290,000 tested, 0.35% active; bead flow cytometry, Alexa488-MEK5 binding to MEKK2 mutant; in the data active = percent response above about 24%, passing the limit was not always enough
# GSK3B inh: human GSK3beta kinase inhibition. GST-GSK3beta kinase, ADP-Glo luminescence, 60 min; hits give low values. activity score (negative = inhibition), % at 10 µM. 300,000 tested, 0.038% active. AID 2097;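 active = more than half of replicate wells score below -50%, meaning over 50% inhibition versus plate controls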;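 note: 0% = median DMSO wells and -100% = median GW8510 positive control wells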
#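 Test system: GST-fused GSK3beta enzyme, cell-free | Quantity: 1.6 ng GST-GSK3beta enzyme per well | Reagent: 25 µM ATP with peptide substrate | Schedule: 60 min enzyme reaction, room temperature | Signal: Luminescent ADP-Glo measurement of ADP formed | Read-out basis: Score relative to plate controls | Control set: DMSO and 20 µM GW8510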
# MEKK2wt confirm: raises or lowers MEK5 binding to wildtype human MEKK2, retest; AID 1892; 5,900 tested, 2.4% active; bead flow cytometry, Alexa488-MEK5 binding to MEKK2 WT; actives lie on both sides; binding response (% of control), % at 10 µM; shares compounds with MEKK3 PB1 HTS; in the data active = binding response below about 16% or above about 210%; inactive = in between
# MEKK2mut confirm: signal of MEK5 binding to mutant human MEKK2, retest; shares compounds with MEKK3 PB1 HTS; percent response, % at 10 µM; bead flow cytometry, Alexa488-MEK5 binding to MEKK2 mutant; 5,900 tested, 2% active; in the data active = percent response mostly above about 71%, no sharp cut-off; inactive = mostly below about 38%;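 note: higher means compound restores mutant binding toward wildtype level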
# MEKK3-MEK5 inh: confirmation of inhibitors of MEK5 binding to human MEKK3; shares compounds with MEKK3 PB1 HTS; bead flow cytometry, Alexa488-MEK5 binding to MEKK3; hits give low values; binding response (% of control), % at 10 µM; 5,900 tested, 1.8% active; AID 1894;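 active = binding response below 72% of control, or above a set upper limit, though filed actives all read lower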;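 note: 100% = DMSO only wells and 0% = binding blocked by excess unlabeled MEK5; lower values mean stronger disruption of MEK5 binding to MEKK3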
# Numbers without * were called inactive; nt = no result shown; [ ] = remark or other dose.
SMILES,MEKK2 WT-MEK5,GSK3 alpha inh,STK33 kinase inh,MEKK3 PB1 HTS,MEKK2 mut-MEK5,GSK3B inh,MEKK2wt confirm,MEKK2mut confirm,MEKK3-MEK5 inh
O=C1C2CCCN2C(c2cccc(Cl)c2)N1c1ccccn1 (stereo not given),0.0*[inhibitor],-1,-1,0.0*[inhibitor],-17,-2,102,2,101
COc1ccc2c(c1)c(C(=O)CN1CCN(C)CC1)c(C)n2Cc1ccccc1,141*,-2,-1,103,23,nt,163,53,108
Fc1ccccc1CNCCc1c[nH]c2ccccc12,107,1,1,101,10,-1,nt,nt,nt
CSc1nnc(C2CCNCC2)n1C,115,-3,-1,104,5,0,nt,nt,nt
CCN1CCN(CC(=O)c2c(C)n(Cc3ccccc3)c3ccc(OC)cc23)CC1,128,-3,0,105,7,0,nt,nt,nt
CCOC(=O)C(O)(c1ccc(NC(=O)Oc2ccccc2)cc1)C(F)(F)F (stereo not given),107,-3,1,130*,3,0,107,10,103
